Assay results taken from ChEMBL document CHEMBL5226332, “Amino-Substituted 3-Aryl- and 3-Heteroarylquinolines as Potential Antileishmanial Agents” (J Med Chem, 2021).

Columns and labels:
Type in all cases: ADME, organism-based
Conditions in all cases: in vivo
[1] = Cmax in BALB/c mouse at 10 mg/kg, iv measured after 24 hrs by LC/MS analysis; design: time 24 hrs, dose 10 mg/kg, route iv
In short: (§1)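 Mice given one 10 mg/kg dose by IV, oral or IP route; parent and monomethyl metabolite measured in plasma. Oral dose given in 10/10/40/39 EtOH/PG/PEG400/PBS (pH 7.4) plus 1% w/v HβCD. Vd is steady-state for IV and apparent for the other routes.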

[2] = AUC in BALB/c mouse at 10 mg/kg, iv measured after 24 hrs by LC/MS analysis; design: dose 10 mg/kg, time 24 hrs, route iv; in short: as §1
[3] = Volume of distribution in BALB/c mouse at 10 mg/kg, iv measured after 24 hrs by LC/MS analysis; in short: as §1
[4] = Cmax in BALB/c mouse at 10 mg/kg, po measured after 24 hrs by LC/MS analysis; design: dose 10 mg/kg, time 24 hrs, route po; in short: as §1
[5] = Tmax in BALB/c mouse at 10 mg/kg, po measured after 24 hrs by LC/MS analysis; in short: as §1
[6] = AUC in BALB/c mouse at 10 mg/kg, po measured after 24 hrs by LC/MS analysis; design: time 24 hrs, dose 10 mg/kg, route po; in short: as §1
[7] = Cmax in BALB/c mouse at 10 mg/kg, ip measured after 24 hrs by LC/MS analysis; design: dose 10 mg/kg, time 24 hrs, route ip; in short: as §1
[8] = AUC in BALB/c mouse at 10 mg/kg, ip measured after 24 hrs by LC/MS analysis; design: dose 10 mg/kg, time 24 hrs, route ip; in short: as §1

SMILES | Cmax [1] | AUC [2] | Vd [3] | Cmax [4] | Tmax [5] | AUC [6] | Cmax [7] | AUC [8]
CN(C)c1ccc2cc(-c3cc(Cl)cc(Cl)c3)c(N)nc2c1 | 741 nM | 3.91 µM·h | 25.9 L/kg |  |  |  |  | 
CN(C)c1ccc2cc(-c3cn(C)c4ccccc34)c(N)nc2c1 | 2840 nM | 5.95 µM·h | 9.88 L/kg | 1000 nM | 6 min | 0.921 µM·h | 3170 nM | 3.81 µM·h
